The results in this text go back to ChEMBL document CHEMBL4152390, “Discovery of the First-in-Class Dual Histone Deacetylase-Proteasome Inhibitor” (J Med Chem, 2018).

Molecules are shown by their SMILES. Active and inactive are the calls of the source. The rule behind the calls is not given here.

As usually defined, the IC50 is the concentration at which inhibition is half-maximal.

Experiment [1] has as its target Histone deacetylase 2 (Homo sapiens, UniProt Q92769). Briefly: Inhibition of C-terminal GST-tagged recombinant human HDAC2 expressed in baculovirus infected insect cells using RHKK(Ac)AMC as substrate by fluorescence-based assay.
The target of experiment [2] is Histone deacetylase 3/Nuclear receptor corepressor 2 (HDAC3/NCoR2) (Homo sapiens, UniProt O15379). Format: ADME, cell-based.
Histone deacetylase 3/Nuclear receptor corepressor 2 (HDAC3/NCoR2), sequence (O15379 whole entry): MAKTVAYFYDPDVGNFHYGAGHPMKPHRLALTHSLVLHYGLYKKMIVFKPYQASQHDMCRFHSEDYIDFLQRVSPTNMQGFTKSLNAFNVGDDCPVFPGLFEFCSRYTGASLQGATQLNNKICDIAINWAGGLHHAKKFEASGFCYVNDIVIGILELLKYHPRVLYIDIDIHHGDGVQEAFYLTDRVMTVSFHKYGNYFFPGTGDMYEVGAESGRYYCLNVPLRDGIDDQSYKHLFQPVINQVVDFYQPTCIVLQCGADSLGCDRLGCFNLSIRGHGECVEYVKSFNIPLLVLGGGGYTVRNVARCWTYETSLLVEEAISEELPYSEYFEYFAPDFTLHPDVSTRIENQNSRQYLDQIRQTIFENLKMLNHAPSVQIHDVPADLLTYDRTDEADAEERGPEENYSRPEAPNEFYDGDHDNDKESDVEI
Histone deacetylase 3/Nuclear receptor corepressor 2 (HDAC3/NCoR2), sequence (Q9Y618 whole entry, further chain): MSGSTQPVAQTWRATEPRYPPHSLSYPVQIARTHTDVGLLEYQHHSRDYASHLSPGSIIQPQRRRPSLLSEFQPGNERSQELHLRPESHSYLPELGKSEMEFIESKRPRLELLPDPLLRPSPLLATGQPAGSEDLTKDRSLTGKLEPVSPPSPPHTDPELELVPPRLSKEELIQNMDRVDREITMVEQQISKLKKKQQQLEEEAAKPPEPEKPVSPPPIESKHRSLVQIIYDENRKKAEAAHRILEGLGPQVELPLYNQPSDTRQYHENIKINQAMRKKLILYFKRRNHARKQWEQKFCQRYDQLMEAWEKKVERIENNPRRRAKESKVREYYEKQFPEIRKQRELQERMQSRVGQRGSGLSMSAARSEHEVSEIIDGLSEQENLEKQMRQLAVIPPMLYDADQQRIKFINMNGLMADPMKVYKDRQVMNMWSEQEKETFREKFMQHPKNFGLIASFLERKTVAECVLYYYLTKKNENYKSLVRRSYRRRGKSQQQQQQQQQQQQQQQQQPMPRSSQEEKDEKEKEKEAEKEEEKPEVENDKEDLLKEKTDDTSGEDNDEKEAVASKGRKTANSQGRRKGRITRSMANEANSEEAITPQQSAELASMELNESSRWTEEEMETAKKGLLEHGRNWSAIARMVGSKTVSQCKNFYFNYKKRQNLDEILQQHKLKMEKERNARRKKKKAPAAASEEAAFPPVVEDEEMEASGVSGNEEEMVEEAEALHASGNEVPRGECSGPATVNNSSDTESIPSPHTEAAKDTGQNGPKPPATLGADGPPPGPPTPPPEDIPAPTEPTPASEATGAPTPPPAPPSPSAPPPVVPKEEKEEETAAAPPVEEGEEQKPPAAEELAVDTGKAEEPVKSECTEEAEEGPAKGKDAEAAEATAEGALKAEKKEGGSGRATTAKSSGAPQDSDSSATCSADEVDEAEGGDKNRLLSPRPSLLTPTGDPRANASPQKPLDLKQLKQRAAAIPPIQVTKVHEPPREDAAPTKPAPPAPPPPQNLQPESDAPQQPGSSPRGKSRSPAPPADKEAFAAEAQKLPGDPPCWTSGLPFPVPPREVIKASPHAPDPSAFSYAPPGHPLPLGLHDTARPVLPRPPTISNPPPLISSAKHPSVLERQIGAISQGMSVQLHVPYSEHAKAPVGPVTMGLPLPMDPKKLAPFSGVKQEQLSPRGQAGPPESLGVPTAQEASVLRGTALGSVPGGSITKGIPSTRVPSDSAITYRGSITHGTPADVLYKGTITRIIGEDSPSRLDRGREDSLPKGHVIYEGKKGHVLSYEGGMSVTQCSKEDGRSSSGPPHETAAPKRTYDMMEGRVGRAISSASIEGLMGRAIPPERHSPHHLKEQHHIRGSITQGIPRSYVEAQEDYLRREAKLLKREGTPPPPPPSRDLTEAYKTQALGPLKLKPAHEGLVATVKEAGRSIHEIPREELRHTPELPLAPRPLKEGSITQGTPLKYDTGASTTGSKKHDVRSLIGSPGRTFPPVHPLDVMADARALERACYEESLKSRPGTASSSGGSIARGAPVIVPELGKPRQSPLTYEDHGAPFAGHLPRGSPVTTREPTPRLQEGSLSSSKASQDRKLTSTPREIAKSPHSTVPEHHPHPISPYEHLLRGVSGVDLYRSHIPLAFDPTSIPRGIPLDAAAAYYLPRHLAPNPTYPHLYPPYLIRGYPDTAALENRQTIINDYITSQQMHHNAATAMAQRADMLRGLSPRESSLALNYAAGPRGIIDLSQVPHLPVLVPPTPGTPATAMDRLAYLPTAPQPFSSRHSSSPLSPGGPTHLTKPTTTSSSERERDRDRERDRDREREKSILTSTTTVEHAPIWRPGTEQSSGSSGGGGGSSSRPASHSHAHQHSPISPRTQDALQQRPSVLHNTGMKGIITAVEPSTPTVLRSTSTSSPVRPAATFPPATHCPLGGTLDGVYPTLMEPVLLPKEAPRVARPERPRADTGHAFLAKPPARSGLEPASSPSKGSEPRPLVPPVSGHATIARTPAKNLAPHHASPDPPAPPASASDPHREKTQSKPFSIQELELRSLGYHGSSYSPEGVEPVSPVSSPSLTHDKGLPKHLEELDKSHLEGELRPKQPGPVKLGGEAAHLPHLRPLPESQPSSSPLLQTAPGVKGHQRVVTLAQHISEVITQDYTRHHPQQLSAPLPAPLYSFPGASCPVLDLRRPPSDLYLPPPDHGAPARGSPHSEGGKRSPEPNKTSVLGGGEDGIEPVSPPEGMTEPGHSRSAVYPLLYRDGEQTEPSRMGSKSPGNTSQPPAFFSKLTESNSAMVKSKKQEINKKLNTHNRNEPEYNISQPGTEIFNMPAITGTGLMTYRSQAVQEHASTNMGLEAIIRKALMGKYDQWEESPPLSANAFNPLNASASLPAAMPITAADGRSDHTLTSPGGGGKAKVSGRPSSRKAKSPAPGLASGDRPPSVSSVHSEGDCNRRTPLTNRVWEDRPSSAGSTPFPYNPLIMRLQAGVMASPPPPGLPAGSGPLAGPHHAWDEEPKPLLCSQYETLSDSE
For experiment [3], the target named is T1, Protein deacetylase HDAC6 (Homo sapiens) (UniProt Q9UBN7).
T1 sequence (whole entry): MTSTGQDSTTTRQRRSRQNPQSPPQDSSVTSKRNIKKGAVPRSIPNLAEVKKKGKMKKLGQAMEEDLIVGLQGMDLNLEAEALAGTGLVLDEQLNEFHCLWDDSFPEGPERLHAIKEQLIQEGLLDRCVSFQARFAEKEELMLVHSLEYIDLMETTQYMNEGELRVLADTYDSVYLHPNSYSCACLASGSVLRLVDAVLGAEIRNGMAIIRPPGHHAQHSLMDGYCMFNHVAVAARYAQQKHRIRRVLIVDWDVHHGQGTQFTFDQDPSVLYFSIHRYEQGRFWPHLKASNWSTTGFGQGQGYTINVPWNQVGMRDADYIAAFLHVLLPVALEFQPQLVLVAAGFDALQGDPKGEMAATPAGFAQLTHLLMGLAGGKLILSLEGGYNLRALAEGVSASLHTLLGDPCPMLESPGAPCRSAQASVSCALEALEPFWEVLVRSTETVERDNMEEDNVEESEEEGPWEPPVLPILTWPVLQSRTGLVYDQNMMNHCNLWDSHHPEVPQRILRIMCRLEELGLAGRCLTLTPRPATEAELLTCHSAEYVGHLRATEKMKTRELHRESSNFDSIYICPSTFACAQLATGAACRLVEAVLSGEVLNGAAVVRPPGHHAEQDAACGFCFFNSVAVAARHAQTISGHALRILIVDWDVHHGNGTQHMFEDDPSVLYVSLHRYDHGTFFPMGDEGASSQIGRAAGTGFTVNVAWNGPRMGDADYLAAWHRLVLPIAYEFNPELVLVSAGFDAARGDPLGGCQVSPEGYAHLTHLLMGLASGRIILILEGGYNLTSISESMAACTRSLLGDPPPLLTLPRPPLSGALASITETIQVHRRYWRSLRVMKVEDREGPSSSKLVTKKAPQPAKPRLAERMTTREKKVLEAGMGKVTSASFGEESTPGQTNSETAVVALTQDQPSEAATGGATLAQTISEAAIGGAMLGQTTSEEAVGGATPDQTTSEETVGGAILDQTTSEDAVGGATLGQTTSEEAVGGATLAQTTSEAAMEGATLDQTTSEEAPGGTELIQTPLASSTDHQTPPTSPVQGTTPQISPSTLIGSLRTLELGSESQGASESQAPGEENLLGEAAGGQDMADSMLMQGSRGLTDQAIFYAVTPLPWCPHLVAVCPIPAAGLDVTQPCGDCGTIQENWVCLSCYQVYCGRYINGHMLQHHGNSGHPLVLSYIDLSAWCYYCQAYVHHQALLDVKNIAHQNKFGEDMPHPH
Briefly: Inhibition of HDAC6 in human SEM cells assessed as increase in acetyl-alpha tubulin expression at 0.1 to 10 uM after 24 hrs by immunoblot assay. Format: cell-based. In a few lines:
(§1)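 Cells exposed for 24 h at indicated concentrations; lysates immunoblotted for acetyl-α-tubulin, acetyl-histone H3, PARP, with GAPDH as loading control.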
For orientation: In western blotting, separated proteins are transferred to a membrane and probed.

Experiment [4] has as its target T1, Protein deacetylase HDAC6 (Homo sapiens). Briefly: Inhibition of HDAC6 in imatinib-resistant human SUP-B15 cells assessed as increase in acetyl-histone H3 expression at 0.1 to 10 uM after 24 hrs by immunoblot assay. The experiment is classed as cell-based. In a few lines:
as §1

Experiment [5] has as its target T2, Proteasome Macropain subunit MB1 (Homo sapiens, UniProt P28074).
T2 sequence (P28074 whole entry): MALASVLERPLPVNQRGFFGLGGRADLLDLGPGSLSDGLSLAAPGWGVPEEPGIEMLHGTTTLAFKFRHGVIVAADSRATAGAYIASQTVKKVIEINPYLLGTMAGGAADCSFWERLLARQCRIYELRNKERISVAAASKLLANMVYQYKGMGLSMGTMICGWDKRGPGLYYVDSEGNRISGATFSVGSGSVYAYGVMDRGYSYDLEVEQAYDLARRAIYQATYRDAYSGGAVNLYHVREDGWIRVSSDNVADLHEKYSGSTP
Briefly: Inhibition of chymotrypsin-like activity of 20S proteasome in imatinib-resistant human SUP-B15 cells using Suc-LLVY aminoluciferin as substrate after 2 hrs by proteasome-Glo assay. Format: cell-based.

Experiment [6] deals with T3, Proteasome component C5 (Homo sapiens) (UniProt P20618).
T3 sequence (whole entry): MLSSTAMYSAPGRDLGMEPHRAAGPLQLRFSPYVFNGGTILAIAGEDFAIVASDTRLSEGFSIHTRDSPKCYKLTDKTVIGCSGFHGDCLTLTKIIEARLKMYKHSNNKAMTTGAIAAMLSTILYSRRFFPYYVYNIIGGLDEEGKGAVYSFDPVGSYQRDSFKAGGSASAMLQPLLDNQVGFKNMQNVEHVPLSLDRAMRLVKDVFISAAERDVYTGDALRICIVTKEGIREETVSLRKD
Briefly: Inhibition of caspase-like activity of 20S proteasome in human HL60 cells at 4 nM to 25 uM using Z-nLPnLD-aminoluciferin as substrate after 2 hrs by proteasome-Glo assay. Format: cell-based.

A short description of experiment [7]: Cytotoxicity against human RPMI18226 cells after 72 hrs by CellTiter-Glo luminescent cell viability assay. Format: functional, cell-based. Conditions: RPMI18226, 72 h.
Experiment [8] in a line: Cytotoxicity against human BCP-ALL cells derived from patient 1 after 72 hrs by CellTiter-Glo luminescent cell viability assay. Format: functional, cell-based. On the technique in general: Cellular ATP, detected with luciferase, serves as a proxy for viable cell number.
Experiment [9] relates to PBMC. Briefly: cells. The experiment is classed as ADME, cell-based. Conditions: Homo sapiens, 72 h.
In experiment [10] the test system is SEM cells. Briefly: Induction of apoptosis in human SEM cells assessed as increase in caspase 3/7 activity at IC50 after 48 hrs by glo assay relative to control. Format: functional. In a few lines:
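Cells treated at IC50 or 2x IC50 for 48 h; caspase-3/7 activity read by luminescence after cleavage of a DEVD-containing luminogenic substrate.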

In experiment [11] the test system is SEM cells. Briefly: Induction of early differentiation of human SEM cells assessed as increase in CD14 expression at IC50 to 2 times IC50 after 72 hrs by FACS analysis. Format: functional, cell-based. In a few lines:
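Surface CD11b and CD14 measured by FACS using fluorochrome-coupled monoclonal antibodies with matched isotype controls, after treatment in liquid medium.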
In general terms: Flow cytometry measures light scatter and fluorescence of single cells or particles in a stream.

The subject of experiment [12] is SEM cells. Briefly: Inhibition of HDAC6/chymotrypsin-like activity of 20S proteasome in human SEM cells assessed as increase in LC3B protein expression at 0.1 to 10 uM after 18 hrs by Western blot assay. The experiment is classed as cell-based. In a few lines: (§2)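 Cells treated 18 h at indicated concentrations; lysates analysed by western blot for heat shock (Grp94, HSP70, HSP40, HSP27), UPR (BIP, ATF4, ATF6, pJNK) and autophagy (LC3B, p62) proteins.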

The subject of experiment [13] is SEM cells. Briefly: Inhibition of HDAC6/chymotrypsin-like activity of 20S proteasome in human SEM cells assessed as increase in p62 protein expression at 0.1 to 10 uM after 18 hrs by Western blot assay. The experiment is classed as cell-based. In a few lines:
as §2

Histone deacetylase 2, sequence (Q92769 whole entry): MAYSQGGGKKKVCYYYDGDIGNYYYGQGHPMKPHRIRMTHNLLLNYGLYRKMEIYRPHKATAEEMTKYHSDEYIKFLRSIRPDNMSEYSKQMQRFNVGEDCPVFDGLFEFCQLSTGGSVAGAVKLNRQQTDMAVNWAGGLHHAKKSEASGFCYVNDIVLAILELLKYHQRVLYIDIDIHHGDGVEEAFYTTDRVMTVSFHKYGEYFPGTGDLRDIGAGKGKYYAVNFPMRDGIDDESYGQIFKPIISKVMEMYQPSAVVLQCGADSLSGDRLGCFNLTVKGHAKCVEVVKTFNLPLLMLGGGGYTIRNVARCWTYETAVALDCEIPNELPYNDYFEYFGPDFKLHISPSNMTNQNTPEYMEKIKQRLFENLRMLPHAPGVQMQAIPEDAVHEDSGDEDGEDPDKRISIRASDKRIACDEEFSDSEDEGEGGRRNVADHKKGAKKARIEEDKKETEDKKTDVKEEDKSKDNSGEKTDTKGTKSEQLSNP

For the compound `C[C@H](NC(=O)[C@H](CC(=O)NCC(C)(C)C)NC(=O)c1ccc(C(=O)NO)cc1)C(=O)NCc1ccccc1`, the half-maximal inhibitory concentration (IC50) is 18 µM in experiment [1]; 15 µM in experiment [2]; 0.82 µM in [5]; 1.75 µM in experiment [7]; 2.06 µM in experiment [8]; greater than 25 µM in experiment [9]. Besides, the inhibition result in experiment [3], in [4], in experiment [12] and in experiment [13] was “Active” throughout. For the same compound, in experiment [6], the inhibition result was “inactive”. For the same compound, in experiment [10], the “fold change (FC)” value is recorded as 6. The result in [11] was Active.
